Source: ChEMBL document CHEMBL1138136, “Aplysamine-1 and related analogs as histamine H3 receptor antagonists” (Bioorg Med Chem Lett, 2006)

Tests used:
Histamine H3 receptor [1] = molecular target: Histamine H3 receptor (Rattus norvegicus, UniProt Q9QYN8); test: Displacement of N-[3H]methylhistamine from rat histamine H3 receptor in rat cortical hemispheres
Histamine H3 receptor [2] = molecular target: T1, Histamine H3 receptor (Homo sapiens, UniProt Q9Y5N1); test: Displacement of N-[3H]methylhistamine from human histamine H3 receptor expressed in SK-N-MC cells; type: cell-based
Histamine H3 receptor [3] = molecular target: T1, Histamine H3 receptor; test: Activity against human histamine H3 receptor by histamine induced inhibition of forskolin stimulated cAMP accumulation in SK-N-MC cells; type: functional, cell-based; conditions: read-out: pA2 (converted)
Summary of the method: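 SK-N-MC cells overexpressing human H3 receptor; antagonist-induced rightward shifts of histamine dose–response curves for inhibition of forskolin-stimulated cAMP accumulation measured. pA2 obtained by Schild regression analysis.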

T1 sequence (Q9Y5N1 whole entry): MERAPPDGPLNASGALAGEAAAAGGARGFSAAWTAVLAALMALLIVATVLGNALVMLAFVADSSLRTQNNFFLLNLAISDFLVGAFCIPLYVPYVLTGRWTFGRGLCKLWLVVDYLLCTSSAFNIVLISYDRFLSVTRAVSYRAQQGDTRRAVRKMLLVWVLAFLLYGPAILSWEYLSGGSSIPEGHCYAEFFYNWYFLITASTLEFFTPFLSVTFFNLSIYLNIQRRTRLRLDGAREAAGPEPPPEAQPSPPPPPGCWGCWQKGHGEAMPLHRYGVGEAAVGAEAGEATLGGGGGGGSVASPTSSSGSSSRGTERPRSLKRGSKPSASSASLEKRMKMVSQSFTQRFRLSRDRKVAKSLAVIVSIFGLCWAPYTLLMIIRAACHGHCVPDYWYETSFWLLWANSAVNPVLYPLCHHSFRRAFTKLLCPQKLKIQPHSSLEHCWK
Chain of Histamine H3 receptor (Rattus norvegicus, UniProt Q9QYN8) (Q9QYN8 whole entry): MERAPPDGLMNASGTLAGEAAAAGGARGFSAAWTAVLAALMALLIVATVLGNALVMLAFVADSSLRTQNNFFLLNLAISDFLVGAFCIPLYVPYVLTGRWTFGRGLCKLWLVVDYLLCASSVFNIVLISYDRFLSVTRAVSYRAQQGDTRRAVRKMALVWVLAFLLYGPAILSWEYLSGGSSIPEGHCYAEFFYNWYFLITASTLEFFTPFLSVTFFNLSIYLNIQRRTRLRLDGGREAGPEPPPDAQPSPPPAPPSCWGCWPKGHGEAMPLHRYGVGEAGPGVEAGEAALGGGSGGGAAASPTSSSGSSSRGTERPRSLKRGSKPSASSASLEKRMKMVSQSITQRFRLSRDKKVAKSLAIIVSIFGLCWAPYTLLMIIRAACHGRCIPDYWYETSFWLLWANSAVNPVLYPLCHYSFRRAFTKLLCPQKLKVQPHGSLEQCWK

SMILES | Ki (Histamine H3 receptor [1]) | Ki (Histamine H3 receptor [2]) | Kb (Histamine H3 receptor [3])
c1cc(OCCCN2CCCCC2)ccc1CN1CCCCC1 [JNJ-5207852] | 1 nM | – | –
CN(C)CCc1ccc(OCCCN2CCCCC2)cc1 | 5 nM | 0.5 nM | 0.501 nM
Brc1cc(CN2CCCCC2)cc(Br)c1OCCCN1CCCCC1 | 57 nM | 8 nM | 7.24 nM
CN(C)CCc1ccc(OCCN2CCCCC2)cc1 | 50 nM | 14 nM | –
CN(C)CCCOc1c(Br)cc(CCN(C)C)cc1Br [APLYSAMINE] | 249 nM | – | –
CN(C)CCCOc1ccc(CN(C)C)cc1 | 255 nM | 18 nM | –
CN(C)CCCOc1ccc(CN2CCCCC2)cc1 | 45 nM | 3 nM | 9.33 nM
CN(C)CCCOc1c(Br)cc(CN(C)C)cc1Br | 319 nM | 36 nM | –
CN(C)CCOc1ccc(CCN(C)C)cc1 | 345 nM | 40 nM | –
CCCCN(CCCC)CCCOc1ccc(-c2cn3c(C)cccc3n2)cc1 | – | 4000 nM | –
CN(C)CCCOc1ccc(CCN(C)C)cc1 | 89 nM | 6 nM | 17 nM
